These results are taken from article PMC5152578 (Molecular oncology, 2016).

For test [1], the system named is MDA-MB-231 cells. Put plainly: Cell cycle analysis by flow cytometry. The note with it: for apoptotic sub-G1 DNA content / G0/G1 phase DNA content: 48 h at IC50 (DET 14 μM, DETD-35 3.8 μM, PTX 60 μM); for apoptotic sub-G1 DNA content: vehicle 1.3%; for G0/G1 phase DNA content: vehicle 51.5%; for cell-cycle arrest: treatment at IC50, time course. The test is classed as cell-based, human. The method in brief: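 MDA-MB-231 cells, 5 × 10^4 per well in 6-well plates, held 24 h in DMEM with 0.5% FBS. Medium then switched to 10% FBS with test compounds for 48 h, or for indicated times. Adherent and floating cells pooled, PBS-washed and fixed in ice-cold 70% ethanol overnight at 4 °C. Stained with 20 μg/mL RNase, Triton X-100 and 20 μg/mL propidium iodide for 30 min, dark, room temperature. Phase fractions (sub-G1, G0/G1, S, G2/M) taken from flow cytometric DNA histograms; three independent experiments.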
Background: A flow cytometer gives signals particle by particle.

The test system of test [2] is lung tissues of MDA-MB-231 xenograft SCID mice. Put plainly: Immunohistochemistry of lung tissues. The test is classed as in vivo, mouse. The note with it: lung tissue. The method in brief:
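Lungs from the metastasis model were fixed in 10% buffered formalin, paraffin-embedded and cut at 4 μm. Sections stained with H&E and immunostained with rabbit antibodies to VEGF, Ki-67, COX-2 and caspase 3. Staining levels quantified by image analysis and compared with sham and tumor control groups.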

For test [3], the system named is MDA-MB-231 cells. Nature of the test: Compound-drug combination assay. As to conditions: MTT, 24 h. Type of test: cell-based, human. In a few lines:
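MDA-MB-231 cells seeded at 1.5 × 10^3–5 × 10^3 per well in 96-well plates. Treated 24 h with each agent alone to derive IC40 by MTT. Then treated with the test compound (0–4 μM) combined with paclitaxel (0–100 nM) and read by MTT. Interaction assessed by classic isobologram and the Chou-Talalay method. Combination index plotted against fraction affected: CI <1 synergy, =1 additive, >1 antagonism.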

Test [4] relates to MDA-MB-231 cells. Nature of the test: Western blot analysis of protein markers. The test is classed as cell-based, human. As to conditions: for PARP (full-length and cleaved) expression: 48-h treatment. In a few lines: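 Total cellular protein from treated MDA-MB-231 cells, quantified by Bradford assay. Resolved on 4%–20% gradient SDS-PAGE and immunoblotted for PARP (full-length and cleaved), PN-1, Slug, vimentin, VEGF, E-cadherin, Snail, ZO-1 and ZEB-1, with actin as loading control. HRP secondary antibodies and enhanced chemiluminescence on film. Bands quantified by densitometry and normalised to actin.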

The subject of test [5] is MDA-MB-231 tumor cells in SCID mice. Nature of the test: Lung metastatic animal model of TNBC. The test is classed as in vivo, mouse. As to conditions: post-treatment, 5 mg/kg i.p. every three days (21 doses), day 71. In a few lines:
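Seventy female SCID mice, 5 weeks old, randomised into 7 groups. MDA-MB-231 cells (1 × 10^6) injected i.v. on day 0. One group received 10 mg/kg every two days for three doses before cell injection. Tumor and sham controls received 5% DMSO. Mice killed on day 71; lung colonies counted, body weight and organ index recorded; one-way ANOVA.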

Test [6] relates to MDA-MB-231 cells. Put plainly: Boyden chamber migration assay. Type of test: cell-based, human. The note with it: 24 h, vs vehicle; for reduction of cell migration, low concentration: DET 2.5 μM, DETD-35 1.25 μM, PTX 2.5 μM. In a few lines: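 Boyden inserts, 6.5 mm diameter, no coating. 5 × 10^4 MDA-MB-231 cells per insert in DMEM with 0.1% FBS. The lower well held 10% FBS chemoattractant with 0.5% DMSO vehicle or test compounds at two concentrations. Incubation 24 h, 37 °C, 5% CO2. Non-migrated cells removed by swab; migrated cells fixed, DAPI-stained (1 μg/mL) and counted in three fields at 20× by fluorescence microscopy. Three independent experiments, mean ± SEM, one-way ANOVA.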

In test [7] the test system is MDA-MB-231 cells. Nature of the test: Boyden chamber. Type of test: cell-based, human. The note with it: 24 h, Matrigel. The method in brief: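 Filters (8 μm) pre-coated with Matrigel (30 μg per filter) and held 2 h at 37 °C. MDA-MB-231 cells were seeded in the upper chamber at 5 × 10^4 per insert in DMEM with 0.1% FBS. The lower well held 10% FBS chemoattractant plus 0.5% DMSO vehicle or test compounds, two concentrations each. Incubation 24 h, 37 °C, 5% CO2. Cells on the upper surface were scraped off; invaded cells fixed, DAPI-stained (1 μg/mL) and counted in three 20× fields. Three independent experiments, mean ± SEM, one-way ANOVA.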

In test [8] the test system is stomach cancer cell line KATO III. Nature of the test: MTT cell viability assay, KATO III cells. The test is classed as cell-based. The note with it: read-out: 50% inhibitory concentration (IC50), KATO III, 24 h. In a few lines: (§1)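 Normal or cancer cells seeded at 2 × 10^3–1 × 10^4 per well in 96-well plates and allowed to settle overnight. Exposed to test compounds for 24 h, with paclitaxel run in parallel as reference. Growth read by MTT, OD570. Viability (%) = treated OD570 / vehicle OD570 × 100, with 0.5% DMSO vehicle set as 100%. IC50 derived from viability data.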
On the technique in general: Tetrazolium assays rely on reduction of a dye to a coloured formazan, in cell work by metabolically active cells.

The subject of test [9] is TS/A (ER+, HER2−) murine mammary cancer cell line. Nature of the test: MTT cell viability assay, TS/A cells. The test is classed as cell-based. The note with it: read-out: 50% inhibitory concentration (IC50), TS/A (mouse), Table 3, 24 h, breast. In a few lines:
as §1

Test [10] deals with brain cancer cell line U-87MG. Nature of the test: MTT cell viability assay, U-87MG cells. Type of test: cell-based. As to conditions: read-out: 50% inhibitory concentration (IC50), U-87MG, 24 h. The method in brief: as §1
The next test concerns PC3 cells (prostate). Nature of the test: MTT cell viability assay, PC3 cells. The test is classed as cell-based. As to conditions: read-out: 50% inhibitory concentration (IC50), PC3, 24 h. The method in brief: as §1
Test [11] has as its system colon cancer cell line HCT-116. Put plainly: MTT cell viability assay, HCT-116 cells. As to conditions: read-out: 50% inhibitory concentration (IC50), HCT-116, 24 h. Type of test: cell-based. In a few lines:
as §1

A further test has as its system lymphoma line U937. Nature of the test: MTT cell viability assay, U937 cells. Type of test: cell-based. As to conditions: read-out: 50% inhibitory concentration (IC50), U937, 24 h. In a few lines: as §1
Test [12] has as its system neuroepithelioma line SK-N-MC. Put plainly: MTT cell viability assay, SK-N-MC cells. Type of test: cell-based. As to conditions: read-out: 50% inhibitory concentration (IC50), SK-N-MC, 24 h. The method in brief: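 Cells (2 × 10^3–1 × 10^4 per well) seeded overnight in 96-well plates, then exposed to test compound for 24 h. Growth read by MTT colorimetric assay at OD570. Viability expressed as treated OD570 over vehicle (0.5% DMSO) OD570 × 100, with vehicle set to 100% viable. IC50 taken as the concentration giving 50% inhibition of viability.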

Another test relates to B16–F10 cells (skin). Put plainly: MTT cell viability assay, B16–F10 cells. The test is classed as cell-based. As to conditions: read-out: 50% inhibitory concentration (IC50), B16–F10 (mouse), 24 h. The method in brief: as §1
The test system of test [13] is lung cancer cell line PC6. Nature of the test: MTT cell viability assay, PC6 cells. Type of test: cell-based. The note with it: read-out: 50% inhibitory concentration (IC50), PC6, 24 h. In a few lines:
as §1

The test system of test [14] is MDA-MB-231 (ER−, PR−, HER2−) cells. Put plainly: MTT cell viability assay, MDA-MB-231 cells. Type of test: cell-based, human. As to conditions: read-out: 50% inhibitory concentration (IC50), MDA-MB-231, Table 3, 24 h, breast. In a few lines:
as §1

Test [15] relates to uterus cancer cell line NES-SA. Nature of the test: MTT cell viability assay, NES-SA cells. The note with it: read-out: 50% inhibitory concentration (IC50), NES-SA, 24 h. Type of test: cell-based. In a few lines: as §1
Test [16] deals with kidney cancer cell line A498. Nature of the test: MTT cell viability assay, A498 cells. Type of test: cell-based. The note with it: read-out: 50% inhibitory concentration (IC50), A498, 24 h. In a few lines:
as §1

[17] abbreviates: DET 4 μM, DETD-35 2.5 μM, PTX 4 μM.

As for `CC(=O)O[C@H]1C(=O)[C@@]2(C)[C@H]([C@H](OC(=O)c3ccccc3)[C@]3(O)C[C@H](OC(=O)[C@H](O)[C@@H](NC(=O)c4ccccc4)c4ccccc4)C(C)=C1C3(C)C)[C@]1(OC(C)=O)CO[C@@H]1C[C@@H]2O` [PTX, paclitaxel], in the test on MDA-MB-231 cells [1], the “apoptotic sub-G1 DNA content” value was determined as 66.8%, the “G0/G1 phase DNA content” value came to 11.2% and the cell-cycle arrest entry was “typical time-dependent G2/M arrest”. Besides, the “expression of apoptotic marker caspase 3” value in test [2] is listed as “increased expression”. For the same molecule, the “IC40 on MDA-MB-231 cells” value in the test on MDA-MB-231 cells [3] worked out at 23.8 nM. In addition, in the test with MDA-MB-231 cells [4], the “expressions of VEGF and protease nexin-1 (PN-1)” value is on record as “downregulated”; the vimentin expression result is given as “time-dependently downregulated”; the “PARP (full-length and cleaved) expression” value was “reduced the expression of full-length PARP”. Also, the “reduction of lung tumor foci” value in test [5] is reported as 62%. Besides, in the test on MDA-MB-231 cells [6], the “reduction of cell migration, low concentration” value is reported as 87%. The “reduction of cell migration, high concentration” value with MDA-MB-231 cells [6] (setting [17]) is 88%. Besides, the “inhibition of cell invasion, low concentration” value in the test with MDA-MB-231 cells [7] (DET 2.5 μM, DETD-35 1.25 μM, PTX 2.5 μM) is given as 85%. Also, the “inhibition of cell invasion, high concentration” value in the test with MDA-MB-231 cells [7] (setting [17]) came to 90%.
With `C=C(C)C(=O)O[C@H]1CC2=C[C@@H](C/C(C)=C/[C@H]3OC(=O)C(=C)[C@H]13)OC2=O` [compound 1, deoxyelephantopin, reference compound], the IC50 was 1470 nM in test [8]; 2600 nM in [9]; 1000 nM in test [10]; 12800 nM with PC3 cells (prostate); 280 nM in test [11]; 480 nM in the test with lymphoma line U937. Moreover, the IC50 stood at 510 nM in [12]; 6000 nM in the test on B16–F10 cells (skin); 400 nM in [13]; 14000 nM in test [14]; 900 nM in test [15]; 2820 nM in [16]. Besides, the “apoptotic sub-G1 DNA content” value in the test with MDA-MB-231 cells [1] amounted to 19.3%. For the same molecule, the “G0/G1 phase DNA content” value in the test on MDA-MB-231 cells [1] is on record as 36.2%. Moreover, the cell-cycle arrest result with MDA-MB-231 cells [1] was “did not show any cell-cycle arrest at specific stages”. Further, in the test on MDA-MB-231 cells [4], the “expressions of VEGF and protease nexin-1 (PN-1)” value is reported as “downregulated”. Moreover, the vimentin expression entry with MDA-MB-231 cells [4] was “did not regulate”. The “PARP (full-length and cleaved) expression” value in the test with MDA-MB-231 cells [4] is “induced significant cleavage in PARP”. Besides, the ZEB-1 expression level with MDA-MB-231 cells [4] (at 48 h) came out at 49%. Also, the “reduction of cell migration, low concentration” value in the test on MDA-MB-231 cells [6] stood at 16%.
Turning to Cinnamate [compound 28], the IC50 was 420 nM in test [8]; 1800 nM in test [9]; 350 nM in [10]; 4500 nM with PC3 cells (prostate); 110 nM in test [11]; 180 nM in the test on lymphoma line U937. The IC50 in test [12] came to 320 nM; with B16–F10 cells (skin), 3900 nM; in test [13], 170 nM; in test [14], 4000 nM; in test [15] it was 420 nM; in [16], 1110 nM.
